Experimental data published in ChEMBL document CHEMBL1125354, “Analogs of CCK incorporating conformationally constrained replacements for Asp32” (J Med Chem, 1992).
*1 amine or outer side, *2 acyl side, *3 side chain or, on linkers, in order; H or OH if unused. Where a SMILES comes first, the peptide text is derived from it. Side-chain parts run from the residue outwards. [ ]: non-standard residue; d: D form. The star is where a group is joined. ξ: configuration not given here. Thz(5,5-Me2) = CC1(C)SCN[C@@H]1C(=O)O; NMeF = CN[C@@H](Cc1ccccc1)C(=O)O; NH(2-Me-phenyl) = Cc1ccccc1N*; ξF = NC(Cc1ccccc1)C(=O)O; Boc = CC(C)(C)OC(=O)*; CO = O=C([*:1])[*:2]

Columns and labels:
Rattus norvegicus [1] = assay: Dose required to inhibit the food intake by 50% in rats after intraperitoneal administration; assay type: functional; settings: ip
Procedure, shortened: (§1)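 Male Sprague–Dawley rats (200–250 g), meal-fed. "1-2-1": trained 4–5 days on two 1-h meals 2 h apart; ip dosing 15 min before first meal, n=5–6. "Overnight fasted": n=5–7, ip vehicle or drug, food offered 1 h. Intake as % of saline control over first hour; t-test vs control; ED50 by log-probit.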

[2] = target: T1, Cholecystokinin receptor type A (Rattus norvegicus, UniProt P30551); assay: Inhibitory activity against cholecystokinin type A receptor from rat pancreas binding assay
T1 sequence (P30551 whole entry): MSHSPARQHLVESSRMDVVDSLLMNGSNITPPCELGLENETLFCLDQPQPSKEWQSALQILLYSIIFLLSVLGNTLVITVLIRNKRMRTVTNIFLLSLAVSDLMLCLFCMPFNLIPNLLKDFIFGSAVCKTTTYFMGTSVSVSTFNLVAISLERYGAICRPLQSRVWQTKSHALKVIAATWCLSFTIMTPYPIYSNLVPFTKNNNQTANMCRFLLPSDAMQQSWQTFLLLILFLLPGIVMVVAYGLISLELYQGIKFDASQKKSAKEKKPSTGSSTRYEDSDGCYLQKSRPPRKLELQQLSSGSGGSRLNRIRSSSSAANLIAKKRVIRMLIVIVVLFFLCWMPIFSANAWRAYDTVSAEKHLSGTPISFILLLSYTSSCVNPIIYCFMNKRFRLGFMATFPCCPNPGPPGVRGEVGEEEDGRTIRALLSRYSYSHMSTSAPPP
Procedure, shortened: (§2)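 Solubilized membranes from fresh pancreas of fasted rats (CCK-A). Competition against [3H]propanoyl-CCK-8. Nonspecific binding defined with 1 μM native CCK-8 and subtracted. IC50 is the concentration inhibiting 50% of total specific binding, from log-probit analysis. Actives confirmed in duplicate experiments.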

Rattus norvegicus [3] = assay: Dose required to inhibit the food intake by 50% in rats at a dose of 320 ug/kg ip; assay type: functional; procedure, shortened: as §1
[4] = target: T1, Cholecystokinin receptor type A; assay: Concentration inhibiting [3H]propionyl-CCK-8 binding to cholecystokinin type A receptor of rat pancreatic membranes.; procedure, shortened: as §2
[5] = target: T2, Gastrin/cholecystokinin type B receptor (Bos taurus, UniProt P79266); assay: Concentration inhibiting [3H]propionyl-CCK-8 binding to cholecystokinin type B receptor of bovine striatum.; assay type: tissue-based
T2 sequence (P79266 whole entry): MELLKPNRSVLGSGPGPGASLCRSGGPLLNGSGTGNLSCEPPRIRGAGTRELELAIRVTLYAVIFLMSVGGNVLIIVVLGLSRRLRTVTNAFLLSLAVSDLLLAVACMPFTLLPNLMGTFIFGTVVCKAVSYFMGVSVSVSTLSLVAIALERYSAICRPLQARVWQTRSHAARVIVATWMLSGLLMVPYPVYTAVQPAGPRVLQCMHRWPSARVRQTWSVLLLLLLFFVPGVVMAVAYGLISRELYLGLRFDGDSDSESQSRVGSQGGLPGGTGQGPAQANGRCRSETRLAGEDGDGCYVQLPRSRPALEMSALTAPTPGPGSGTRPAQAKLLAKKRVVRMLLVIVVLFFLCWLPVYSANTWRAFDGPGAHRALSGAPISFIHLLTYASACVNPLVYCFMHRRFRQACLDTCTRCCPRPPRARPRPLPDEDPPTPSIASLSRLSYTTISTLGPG
Procedure, shortened: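 CCK-B binding used solubilized bovine striatal membranes and [3H]propanoyl-CCK-8 displacement. Nonspecific binding was taken with 1 μM native CCK-8 and subtracted. IC50, the concentration giving 50% inhibition of total specific binding, was obtained by log-probit analysis. Actives were confirmed in duplicate experiments.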

Rattus norvegicus [6] = assay: Suppression of food intake in rats when administered intraperitoneally; assay type: functional; procedure, shortened: as §1

| IC50 [2] | IC50 [4] | IC50 [5] | SMILES | ED50 (Rattus norvegicus [3]) | further results |
| --- | --- | --- | --- | --- | --- |
| 59 nM | – | – | Cc1ccccc1NC(=O)NCCCC[C@H](NC(=O)[C@H](Cc1c[nH]c2ccccc12)NC(=O)OC(C)(C)C)C(=O)N1CSC(C)(C)[C@H]1C(=O)NC(Cc1ccccc1)C(N)=O (stereo not given in full) (Boc-WK([CO-NH(2-Me-phenyl)])[Thz(5,5-Me2)][ξF]-NH2) | – | ED50 (Rattus norvegicus [1]): 0.085 mg/kg |
| 0.05 nM | – | – | Cc1ccccc1NC(=O)NCCCC[C@H](NC(=O)[C@H](Cc1c[nH]c2ccccc12)NC(=O)OC(C)(C)C)C(=O)N[C@@H](CC(=O)O)C(=O)N(C)[C@@H](Cc1ccccc1)C(N)=O (Boc-WK([CO-NH(2-Me-phenyl)])D[NMeF]-NH2) | – | – |
| – | – | – | CSCC[C@H](NC(=O)[C@H](Cc1ccc(OS(=O)(=O)O)cc1)NC(C)=O)C(=O)NCC(=O)N[C@@H](Cc1c[nH]c2ccccc12)C(=O)N[C@@H](CCSC)C(=O)N1CSC(C)(C)[C@H]1C(=O)N[C@@H](Cc1ccccc1)C(N)=O [listing 1 of 2 here] | 0.0044 mg/kg | – |
| – | 0.05 nM | 2310 nM | CSCC[C@H](NC(=O)[C@H](Cc1ccc(OS(=O)(=O)O)cc1)NC(C)=O)C(=O)NCC(=O)N[C@@H](Cc1c[nH]c2ccccc12)C(=O)N[C@@H](CCSC)C(=O)N1CSC(C)(C)[C@H]1C(=O)N[C@@H](Cc1ccccc1)C(N)=O [listing 2 of 2 here] | – | – |
| – | 314 nM | 6160 nM | CSCC[C@H](NC(=O)[C@H](Cc1ccc(OS(=O)(=O)O)cc1)NC(C)=O)C(=O)NCC(=O)N[C@@H](Cc1c[nH]c2ccccc12)C(=O)N[C@@H](CCSC)C(=O)N1CSC(C)(C)[C@@H]1C(=O)N[C@@H](Cc1ccccc1)C(N)=O [listing 1 of 2 here] | – | – |
| – | – | – | CSCC[C@H](NC(=O)[C@H](Cc1ccc(OS(=O)(=O)O)cc1)NC(C)=O)C(=O)NCC(=O)N[C@@H](Cc1c[nH]c2ccccc12)C(=O)N[C@@H](CCSC)C(=O)N1CSC(C)(C)[C@@H]1C(=O)N[C@@H](Cc1ccccc1)C(N)=O [listing 2 of 2 here] | > 0.32 mg/kg | Control (Rattus norvegicus [6]): 66% |
